Lipid droplet = hepatic lipid droplet formation modulation. AML12 mouse hepatocytes, oleate lipid droplets, BODIPY imaging. inhibition, % at 6.5 µM. actives 0.4% (n = 240,000). AID 1656;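 active means lipid droplet intensity inhibited by at least 50%, with more than 500 cells counted; inconclusive means wells with under 300 cells, treated as cytotoxic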
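Material: mouse AML12 hepatocyte cell line, fixed after treatment; Timing: compound with oleate, overnight; Technique: high-content imaging of BODIPY-stained droplets and DAPI nuclei; Probe or stimulus: oleate, 100 µM final; Dosing: compound at 6.5 µM only.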
SR-BI DiI-HDL act = enhances SR-BI lipid uptake from DiI-HDL; CHO ldlA[mSR-BI] cells, DiI-HDL uptake fluorescence, 3 h; 100 = double the neutral-control signal; activation, % at 12.5 µM; actives 0.096% (n = 320,000);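 active means mean replicate activation of at least 60% and every replicate at or above 60%; inconclusive means mean or all-replicate condition met, but not both; inactive means mean below 60% and not all replicates reaching 60%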
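Material: SR-BI-overexpressing, LDLR-lacking CHO cells; schedule: compound exposure 3 h, 37 °C; reagent: DiI-labelled HDL at 10 µg/mL final; technique: bottom-read fluorescence, 550/595 nm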
TLR9-MyD88 inh = inhibitors of human TLR9-MyD88 binding; CHO BLA complementation TLR9-MyD88, CCF4 FRET ratio; actives 0.21% (n = 340,000); Q9NR96+Q99836; inhibition, % at 4.98 µM;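 active means inhibition above the mean over all tested compounds plus 3 SD, cut at about 21% in these data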
TLR4 MyD88 comp = TLR4-MyD88 interaction inhibition in cells. O00206+Q99836. HeLa CL3-4 TLR4/MyD88 BLA complementation, FRET ratio. inhibition, % at 8.4 µM. actives 0.18% (n = 200,000). AID 861; in the data active means inhibition above about 25%
NOD2 RIPK2 PPI = NOD2-RIPK2 protein interaction inhibition. actives 0.38% (n = 360,000). AID 624267. CHO BLA complementation NOD2-RIPK2, CCF4 ratio. O43353. inhibition, % at 4.98 µM; in the data active means inhibition above about 21%
SR-BI HDL uptake = blocks mouse SR-BI lipid uptake from DiI-HDL; actives 0.96% (n = 320,000); ldlA[mSR-BI] CHO cells, DiI-HDL uptake fluorescence, 3 h; Q61009; inhibition, % at 12.5 µM; AID 488896;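 active means mean replicate inhibition of at least 70% and a set share of replicates each scoring 70 or more; inconclusive means meets just one of the two criteria; inactive means fails both criteria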
TLR4-MyD88 conf = confirmation of human TLR4-MyD88 binding inhibitors; AID 941; actives 50% (n = 350); inhibition, % at 8.4 µM; shares compounds with TLR4 MyD88 comp; HeLa CL3-4 BLA complementation, CCF4 FRET ratio;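 active means mean inhibition across three repeat runs above about 25% carried over from the earlier screen, limit read from the data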
BLA inhibitor ct = inhibits beta-lactamase activity, counter-screen to TLR4-MyD88 binding inhibitors; shares compounds with TLR4 MyD88 comp; HeLa BLA reporter, CCF4 FRET ratio; inhibition, % at 8.4 µM; actives 63% (n = 350);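 active means mean inhibition over three repeats above about 26% taken from the earlier screen, limit read from the data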;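 further: HeLa cells stably expressing beta-lactamase reporter as counterscreen for TLR4-MyD88 inhibitors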
Lipid drop inh = hepatic lipid droplet formation inhibition, confirmed; inhibition, % at 5.2 µM; actives 65% (n = 870); shares compounds with Lipid droplet; AML12 mouse hepatocytes, BODIPY lipid droplet imaging; droplets induced with 100 µM oleic acid;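 active means inhibition of lipid droplet metric at least 50%, with more than 300 cells in each of four replicates; inconclusive means wells under 300 cells, flagged as toxic or low count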
AML12 cytotox = counter-screen for cytotoxicity in AML12 mouse hepatocytes; actives 3% (n = 870); shares compounds with Lipid droplet; DAPI nuclear morphology cytotoxicity imaging; active compounds read high; cells fed 100 µM oleate overnight; z-score at 5 µM; in the data active means z-score above about 6.3;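 further: compound exposure lasted overnight at 37 °C before fixation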
AML12 tox conf = confirmation of cytotoxicity in AML12 mouse hepatocytes. shares compounds with Lipid droplet. AML12 mouse hepatocyte viability, ATP luminescence; cells loaded with 100 µM oleic acid. cytotoxicity, % at 50 µM. 530 tested, under 10 active. AID 463219;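 active means cytotoxicity above 50% in each of four replicates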;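 further: compound exposure lasted overnight at 37 °C before the ATP read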
DiI quencher = counter-screen for SR-BI lipid transfer inhibitors: DiI fluorescence quenchers. actives 20% (n = 470). shares compounds with SR-BI HDL uptake. AC50, µM (series often up to 35 µM). cell-free DiI-HDL fluorescence quenching, 30 min;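 active means quenching, a falling signal, with AC50 below a set limit tied to the top valid dose, actives reach about 32 µM in these data; inconclusive means no clear call, values can overlap the other calls; inactive means rising signal, and the rest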
TLR9-MyD88 cf = TLR9-MyD88 interaction inhibition, confirmation. shares compounds with TLR9-MyD88 inh. CHO TLR9/MyD88 BLA complementation, CCF4 FRET ratio. inhibition, % at 4.98 µM. actives 51% (n = 680);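 active means mean inhibition across three repeats above about 21% taken from the earlier screen, limit read from the data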;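 further: blue over green emission ratio reports constitutive TLR9 MyD88 association via BLA complementation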
Target sequence (Q9NR96 whole entry, looked up): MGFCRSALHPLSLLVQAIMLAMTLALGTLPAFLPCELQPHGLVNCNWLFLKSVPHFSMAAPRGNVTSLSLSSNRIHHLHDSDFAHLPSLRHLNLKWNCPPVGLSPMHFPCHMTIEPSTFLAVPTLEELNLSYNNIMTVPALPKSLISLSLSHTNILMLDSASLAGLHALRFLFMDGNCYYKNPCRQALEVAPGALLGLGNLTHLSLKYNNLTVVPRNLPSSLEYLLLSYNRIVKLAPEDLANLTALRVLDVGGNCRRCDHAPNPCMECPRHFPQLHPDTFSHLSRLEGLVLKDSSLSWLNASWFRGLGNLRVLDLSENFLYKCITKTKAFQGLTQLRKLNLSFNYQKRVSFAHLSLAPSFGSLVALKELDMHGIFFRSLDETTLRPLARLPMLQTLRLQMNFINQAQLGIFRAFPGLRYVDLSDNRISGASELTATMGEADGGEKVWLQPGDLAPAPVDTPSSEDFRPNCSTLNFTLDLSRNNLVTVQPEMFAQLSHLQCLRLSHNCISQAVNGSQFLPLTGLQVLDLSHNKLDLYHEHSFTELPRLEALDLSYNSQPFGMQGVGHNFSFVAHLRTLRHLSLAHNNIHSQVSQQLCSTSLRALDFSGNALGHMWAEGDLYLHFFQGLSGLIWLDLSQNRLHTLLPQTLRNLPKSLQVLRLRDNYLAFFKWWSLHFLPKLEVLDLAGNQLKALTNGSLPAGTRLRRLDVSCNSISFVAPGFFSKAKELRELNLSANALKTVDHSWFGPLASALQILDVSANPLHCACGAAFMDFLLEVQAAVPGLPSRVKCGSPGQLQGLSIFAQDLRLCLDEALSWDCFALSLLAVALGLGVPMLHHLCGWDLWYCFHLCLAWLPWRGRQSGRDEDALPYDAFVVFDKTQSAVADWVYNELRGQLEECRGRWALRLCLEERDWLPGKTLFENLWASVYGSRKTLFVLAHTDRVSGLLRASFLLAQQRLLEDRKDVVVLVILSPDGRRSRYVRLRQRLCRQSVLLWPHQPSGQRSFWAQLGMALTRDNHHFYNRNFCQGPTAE
BLA counter-1 = non-selective beta-lactamase inhibitors in TLR9-MyD88 counter-screen; shares compounds with TLR9-MyD88 inh; CHO-BLA cells, CCF4 FRET ratio, BLA reporter; inhibition, % at 4.98 µM; actives 7% (n = 680);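 active means mean inhibition above a 50% cutoff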;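 further: counterscreen of TLR9-MyD88 hits on CMV-driven BLA in CHO-K1 cells; higher means less blue over green ratio so more BLA blockade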
TLR9 CHO tox = counter-screen for TLR9-MyD88 inhibitors: cytotoxicity in CHO cells; actives 39% (n = 680); luminescence; shares compounds with TLR9-MyD88 inh; inhibition, % at 4.98 µM; in the data active means inhibition above about 11%
NOD2-RIPK2 conf = NOD2-RIPK2 interaction inhibition confirmed | shares compounds with NOD2 RIPK2 PPI | CHO cells, NOD2-RIPK2 BLA complementation, CCF4 FRET | inhibition, % at 4.98 µM | actives 70% (n = 1,200) | AID 624370;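 active means mean inhibition across replicates above a set limit taken from the earlier primary screen, cut at about 21% in these data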
BLA counter-2 = NOD2-RIPK2 counterscreen BLA reporter activity; shares compounds with NOD2 RIPK2 PPI; CHO BLA reporter, CCF4 FRET ratio; inhibition, % at 4.98 µM; actives 57% (n = 1,200); AID 624371;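 active means mean inhibition above the low-control mean inhibition plus three low-control SD, cut at about 11% in these data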
Each line names hits and unclear results; the compound was inactive in the other large screens (follow-up assays come after a bar, where shown). A selection: hits, their analogues and other compounds. The true share with any hit is near 1.6%.

c1ccc(CN2Cc3ccccc3-n3nncc3C2)nc1	none (no result: Lipid droplet, SR-BI DiI-HDL act, TLR4 MyD88 comp, SR-BI HDL uptake)
Cc1cc(C)cc(N2C(=O)NC(=O)/C(=C\c3cccn3-c3ccccc3)C2=O)c1	TLR9-MyD88 inh 22 | TLR9-MyD88 cf inactive | BLA counter-1 inactive | TLR9 CHO tox inactive
O=c1cccc2n1CC1CC2CN(S(=O)(=O)c2cc(Cl)ccc2Cl)C1 (stereo not given)	none (no result: TLR4 MyD88 comp) | DiI quencher inactive
CNC1(c2ccc(F)cc2)CCCCC1	SR-BI HDL uptake inconclusive (no result: Lipid droplet, TLR4 MyD88 comp) | DiI quencher inactive
COc1ccc(-n2c(/C=C/c3ccc(O)c(OC)c3)nc3ccccc3c2=O)cc1	none (no result: TLR4 MyD88 comp)
CC1=NCCc2c1[nH]c1cc(O)ccc21	TLR9-MyD88 inh 32, NOD2 RIPK2 PPI 54 (no result: Lipid droplet, TLR4 MyD88 comp) | TLR9-MyD88 cf 26 | BLA counter-1 inactive | TLR9 CHO tox inactive | NOD2-RIPK2 conf 49 | BLA counter-2 51
COc1cc(/C=C(/C)[N+](=O)[O-])ccc1OCc1ccccc1Cl	TLR9-MyD88 inh 34, NOD2 RIPK2 PPI 81 | TLR9-MyD88 cf 34 | BLA counter-1 inactive | TLR9 CHO tox 99
Nc1cc(Cl)c2nonc2c1[N+](=O)[O-]	Lipid droplet 113, SR-BI DiI-HDL act 70, TLR9-MyD88 inh 52, NOD2 RIPK2 PPI 74 | Lipid drop inh inactive | AML12 cytotox inactive | TLR9-MyD88 cf 48 | BLA counter-1 inactive | TLR9 CHO tox 97 | NOD2-RIPK2 conf 76 | BLA counter-2 21
CC(C)(C#CCCCCC#CC(C)(C)[N+](C)(C)C)[N+](C)(C)C	none (no result: SR-BI DiI-HDL act, TLR9-MyD88 inh, TLR4 MyD88 comp, NOD2 RIPK2 PPI, SR-BI HDL uptake)
N#Cc1ccc(Nc2nc(-c3ccc(O)cc3O)cs2)cc1C(F)(F)F	SR-BI HDL uptake 103 (no result: Lipid droplet, TLR4 MyD88 comp) | DiI quencher 4.3µM
O=C(CCCc1ccccc1)NCCc1cnc[nH]1	none (no result: TLR4 MyD88 comp)
CCC1(C)OC(c2ccccc2)=C/C(=C/C=C2C(=O)NC(=O)NC2=O)O1 (stereo not given)	TLR9-MyD88 inh 33 | TLR9-MyD88 cf 25 | BLA counter-1 inactive | TLR9 CHO tox inactive
O=C1NCN(c2ccccc2)C12CCN(C(CCc1ccccc1)c1nnnn1C1CCCCC1)CC2 (stereo not given)	none (no result: Lipid droplet, SR-BI DiI-HDL act, TLR9-MyD88 inh, TLR4 MyD88 comp, SR-BI HDL uptake)
COc1ccc(C(=O)OCC2CN2c2cccc([N+](=O)[O-])c2)cc1 (stereo not given)	none (no result: Lipid droplet, SR-BI DiI-HDL act, TLR9-MyD88 inh, TLR4 MyD88 comp, SR-BI HDL uptake)
C[CH2][Hg][S]c1ccccc1C(=O)O	TLR9-MyD88 inh 52, NOD2 RIPK2 PPI active, SR-BI HDL uptake 106 (no result: Lipid droplet, TLR4 MyD88 comp) | TLR9-MyD88 cf 48 | BLA counter-1 inactive | TLR9 CHO tox 97 | NOD2-RIPK2 conf active | BLA counter-2 inactive
Cc1cc(C)cc(N2C(=O)NC(=O)/C(=C\c3cccn3-c3ccc(Cl)cc3)C2=O)c1	none (no result: Lipid droplet)
CC(O)C1C=CC=CC(=O)OC2CC3OC4C5OC5(C)CCC4(COC(=O)C4OC4(C)C(O)CO1)C2(C)C31CO1 (stereo not given)	NOD2 RIPK2 PPI 29 (no result: Lipid droplet, TLR4 MyD88 comp) | NOD2-RIPK2 conf 21 | BLA counter-2 inactive
Cc1ccc(/C=C2\C(=O)NC(=S)N(c3ccc(F)cc3)C2=O)s1	TLR4 MyD88 comp 26 | TLR4-MyD88 conf inactive | BLA inhibitor ct inactive
COc1ccc2c3c1OC1C(=O)CC[C@@]4(O)[C@@H](C2)N(CC2CC2)CC[C@]314 (stereo not given in full)	none (no result: Lipid droplet, TLR4 MyD88 comp)
CC(C)OCCCNC(=O)c1c(N)n(CC2CCCO2)c2nc3ccccc3nc12 (stereo not given)	Lipid droplet 51 | Lipid drop inh inactive | AML12 cytotox inactive | AML12 tox conf inactive
COc1ccc2c3c([nH]c2c1)C(C)=NCC3	none
COc1cc2c(cc1OC)C1C(=O)c3ccc4c(c3OC1CO2)CC(C(C)C)O4 (stereo not given)	none (no result: Lipid droplet, TLR4 MyD88 comp)
COc1c(C)cc(C(=O)C2CCCN(Cc3cccc(C)n3)C2)cc1C (stereo not given)	none
CCn1c(O)c(C=Nc2ccc(N3CCOCC3)cc2)c(=O)n(CC)c1=S	TLR4 MyD88 comp 44 (no result: Lipid droplet) | TLR4-MyD88 conf 50 | BLA inhibitor ct 69
OC1(c2ccc(F)cc2)CCNC1 (stereo not given)	none (no result: Lipid droplet)
CCCNC(=O)N1[C@H]2CC[C@@H]1C(C(=O)OC)=C(c1ccc3ccccc3c1)C2	none (no result: Lipid droplet, TLR4 MyD88 comp)
CC(=O)OC1C(=O)OCC23CCC4(C)OC4C2OC2CC(OC(=O)C=CC=CC(=O)OCCC1C)C3(C)C21CO1 (stereo not given)	NOD2 RIPK2 PPI 31 (no result: Lipid droplet, TLR4 MyD88 comp) | NOD2-RIPK2 conf 25 | BLA counter-2 inactive
COC(=O)C12OCC34C(CC5C(C)=C(O)C(=O)CC5(C)C3C(O)C1O)OC(=O)C(OC(=O)/C=C(\C)C(C)C)C24 (stereo not given)	NOD2 RIPK2 PPI 29 (no result: Lipid droplet, TLR4 MyD88 comp) | NOD2-RIPK2 conf 24 | BLA counter-2 inactive

Compound activity (PubChem)
